These results are taken from PMC6448596 (Cell reports, 2019).

Bounds are passed on as bounds.

For series [1], the system named is p53 turnover in MV4:11 cells. Put plainly: Cycloheximide. The class given is cell-based, human. Conditions: MV4:11, 2 μM, 24 h before CHX. The method in brief:
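Before the cycloheximide chase, MV4:11 cells were pretreated 24 h with 2 μM test compound, 2 μM Nutlin-3 as comparator, or DMSO only. p53 was then followed by immunoblot.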

Series [2] concerns gamma-H2AX in MV4:11 cells. Put plainly: gamma-H2AX immunofluorescence, DNA damage. The series is classed as cell-based, human. Conditions: MV4:11, 4 µM. The method in brief:
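Cells were cytospun onto slides (100,000 cells, 800 rpm, 3 min) and immunostained for γ-H2AX. Mean nuclear γ-H2AX signal was quantified and compared with DMSO by one-way ANOVA with Dunnett's test.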

The target of series [3] is WDR5 (Homo sapiens, UniProt P61964). Put plainly: 10-mer-Thr-FAM peptide TR-FRET competition assay. The series is classed as binding. The following applies: Kd, corresponds to TR-FRET Ki of Table S1.
The next series concerns SET-2 cells. Put plainly: Proliferation assay. The class given is cell-based. The following applies: Homo sapiens, SET-2, 72 h. The method in brief: (§1)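 CellTiter-Glo, 5,000 cells/well. Cells received 0.1% DMSO or at least five two-fold dilutions of test compound (top 50 μM, final DMSO 0.1%), in triplicate wells and ≥2 biological replicates, for 72 h at 37°C. Reagent was added after equilibration to RT, with 30 min dark incubation before luminescence. Signals were normalized to DMSO wells and GI50 obtained by curve fitting. Curve error bars are SEM.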

The test system of series [4] is Molm13 clones CRISPR-targeted with EGFP or p53 gRNA. Put plainly: Proliferation assay in CRISPR-targeted Molm13 clones. The series is classed as cell-based. Conditions: Homo sapiens, MOLM-13, 72 h, Molm13 clone 2p (p53 gRNA), 3-day treatment.
In another series the test system is K562 cells. Put plainly: Proliferation assay. The series is classed as cell-based. Conditions: Homo sapiens, K562, 72 h. The method in brief: as §1
The subject of series [5] is p53 and p21 protein levels in Molm13 cells. Put plainly: p53/p21 induction western blot. The class given is cell-based, human. The following applies: Molm13, 3 μM, 24 h. The gist of the method:
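Treatment lasted 24 h with test compound or its negative control, at 2 μM in MV4:11 and 3 μM in Molm13. Comparators were 2 μM Nutlin-3 or 0.1% DMSO. Four million cells were PBS-washed and lysed 10 min on ice in Kischkel buffer. p53 and p21 were detected by western blot, with histone H3 as loading control.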

Series [6] has as its system ribosome protein gene expression in MV4:11 cells. Put plainly: RT-qPCR quantification of RPG mRNA expression. The series is classed as cell-based, human. The following applies: MV4:11, three days, equal concentrations (4 µM) of OICR-9429 and C6. The gist of the method:
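Cells were lysed in Trizol and total RNA isolated on columns with DNase digestion. 1 μg RNA was reverse transcribed with MuLV reverse transcriptase in 20 μl, then diluted three-fold in nuclease-free water before qPCR.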

Series [7] concerns PARP-1 cleavage in MV4:11 cells. Put plainly: Induction of PARP1 cleavage. The series is classed as cell-based, human. The following applies: 2 μM. The method in brief: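 MV4:11 cells were treated 1, 2, 3 or 6 days with 2 μM test compound, its negative control or 0.1% DMSO. Cleaved PARP-1 was detected by western blot, with histone H3 as loading reference.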
A further series has as its system THP-1 cells. Put plainly: Proliferation assay. Conditions: Homo sapiens, THP-1, 72 h. The series is classed as cell-based. The method in brief:
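THP-1 cells were grown in RPMI-1640 with 0.05 mM 2-mercaptoethanol and 10% FBS. Cells were plated 5,000/well with ≥5 two-fold dilutions of test compound (top 50 μM, 0.1% DMSO final), in triplicate wells with ≥2 biological replicates.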

For a further series, the system named is MA93 FLT3-ITD cells. Put plainly: Proliferation assay. The following applies: Homo sapiens, 72 h. The series is classed as cell-based. The gist of the method:
(§2)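 CellTiter-Glo at 2,000 cells/well. MA93 Ras and MA93 FLT3/ITD were maintained in IMDM/20% FBS. Parental MA93 received IMDM/20% FBS plus 10 ng/mL human SCF, TPO, FLT3L, IL3 and IL6. Dosing used ≥5 two-fold dilutions from 50 μM top, 0.1% DMSO final, in triplicate wells with ≥2 biological replicates. Plates ran 72 h at 37°C, followed by 30 min reagent incubation at RT in the dark. GI50 came from DMSO-normalized luminescence.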

The subject of series [8] is WDR5. Put plainly: Surface plasmon resonance direct affinity measurement. The series is classed as binding, Human. The gist of the method:
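Enhanced SPR (eSPR) was run externally using purified WDR5 supplied by the authors. Test compounds were prepared as 30 mM DMSO stock solutions.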

The subject of the next series is MV4:11 cells. Put plainly: Proliferation assay. The class given is cell-based, human. The following applies: MV4:11, 3 days, mean with SEM. The gist of the method:
as §1

For series [9], the system named is TP53 mRNA on polysomes in MV4:11 cells. Put plainly: Polysome fractionation with RT-qPCR. The class given is cell-based, human. The following applies: MV4:11, 5 μM, 24 h. The method in brief:
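15 × 10^6 MV4:11 cells were treated 24 h with 5 μM test compound or DMSO and lysed 10 min on ice. Target mRNAs in monosomal and polysomal fractions were measured by RT-qPCR and normalized to GAPDH. Values were expressed as percent of total RNA, relative to DMSO.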

Another series relates to MA93 cells. Put plainly: Proliferation assay. The following applies: Homo sapiens, 72 h. The series is classed as cell-based. The method in brief:
as §2

On to `Cc1nc(F)ccc1-c1cc(Cn2ccn(C)c2=N)cc(C(=O)NCc2ccc(Cl)c(Cl)c2)c1` [Compound C6, N-(3,4-Dichlorobenzyl)-3-(6-fluoro-2-methylpyridin-3-yl)-5-((2-imino-3-methyl-2,3-dihydro-1H-imidazol-1-yl)methyl)benzamide], for which the “p53 turnover in CHX chase” value in [1] is listed as “no detectable effects on p53 turnover”. In addition, the “DNA damage response, accumulation of γ-H2AX foci” value in [2] was “does not induce a robust DNA damage response”. Moreover, the Kd on WDR5 [3] was roughly 0.0001 µM. In addition, the GI50 with SET-2 cells was greater than 50 µM; in series [4] it was 18 µM; in the series with K562 cells it was 25.4 ± 2.07 µM; in the series with THP-1 cells, greater than 50 µM; with MA93 FLT3-ITD cells, 2.47 ± 0.137 µM; with MV4:11 cells (Homo sapiens, MV4-11, 72 h) it was 2 µM. In addition, the GI50 is 3.2 ± 0.213 µM with MV4:11 cells and 5.04 ± 0.431 µM in the series with MA93 cells. In addition, in [5], the “p53 and p21 protein induction” value was “p53 and p21 are also induced”. Besides, the “transcription of RPGs” value in series [6] was “inhibited the transcription of RPGs”. The “time to detection of cleaved PARP-1” value in series [7] is recorded as no more than 24 h. Further, the “SPR affinity for WDR5 relative to values calculated by TR-FRET” value in the series on WDR5 [8] is no more than 2 fold. The “polysome-associated mRNAs” value in [9] was “promoted an accumulation of polysome-associated mRNAs for TP53”.
